Legend:
[1] = target: T1, Protein farnesyltransferase (Rattus norvegicus, UniProt Q02293+Q04631); assay: Inhibitory concentration against rat brain farnesyltransferase
How it was run: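 Rat brain FTase (40-fold purified), pH 7.4, in 30 mM potassium phosphate, 5 mM phosphate plus 50 mM Hepes, or 50 mM Hepes. Buffer also held 7 mM DTT, 1.2 mM MgCl2 and protease inhibitors. Final substrates were 0.12 μM [1-3H]FPP and 0.1 μM biotinyl-aminoheptanoyl-TKCVIM, with inhibitor varied from DMSO stock. Reaction ran 30 min at 37 °C, was stopped with streptavidin beads, and was counted by scintillation proximity. Generally n = 2.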

[2] = target: T1, Protein farnesyltransferase; assay: Inhibition of rat brain farnesyltransferase in 5 mM potassium phosphate and 50 mM HEPES buffer
How it was run: (§1)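 40-fold purified rat brain FTase at pH 7.4 with 1.2 mM MgCl2, leupeptin, pepstatin and PMSF. Substrates: [1-3H]farnesyl pyrophosphate (0.12 μM final) and biotinyl-aminoheptanoyl-TKCVIM peptide (0.1 μM final). Compounds were serially diluted from DMSO and incubated 30 min at 37 °C. Stopped with streptavidin beads in acidic Mg acetate/BSA and scintillation counted.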

[3] = target: T1, Protein farnesyltransferase; assay: Inhibition of rat brain farnesyltransferase in 30 mM potassium phosphate buffer; how it was run: as §1
[4] = target: T1, Protein farnesyltransferase; assay: Inhibition of rat brain farnesyltransferase in 50 mM HEPES buffer; how it was run: as §1
[5] = target: Protein farnesyltransferase (Homo sapiens, UniProt P49354+P49356); assay: Inhibition of human farnesyltransferase; assay type: protein-complex assay
[6] = target: geranylgeranyltransferase type-I (Rattus norvegicus, UniProt P53610+Q04631); assay: Inhibition of rat brain Geranylgeranyl transferase type I; settings: in the assay text read “rat” for “rat brain”
How it was run: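 Rat GGTase-I expressed in Sf9 cells, assayed like the FTase test. Substrates were geranylgeranyl pyrophosphate and biotinyl-aminoheptanoyl-Thr-Lys-Cys-Val-Ile-Leu, with inhibitor varied from DMSO stock. Incubation at 37 °C. Streptavidin bead capture with radioactivity count as the read-out.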

C[C@@H](NC(=O)[C@H](Cc1c[nH]c2ccccc12)NC(=O)[C@H](COCc1ccccc1)NC(=O)[C@H](Cc1ccc(OCc2ccccc2)cc1)NC(=O)[C@H](Cc1c[nH]cn1)NC(=O)OCc1ccccc1)C(N)=O (single isomer, unassigned)
IC50 [1]: 20 nM
IC50 [2]: 76 nM
IC50 [3]: 20 nM
IC50 [4]: 1600 nM
IC50 [5]: 10 nM
IC50 [6]: 1250 nM

C[C@H](NC(=O)[C@@H](Cc1c[nH]c2ccccc12)NC(=O)[C@@H](COP(=O)(O)O)NC(=O)[C@@H](Cc1ccc(OCc2ccccc2)cc1)NC(=O)[C@@H](Cc1cnc[nH]1)NC(=O)OCc1ccccc1)C(N)=O
IC50 [2]: 360 nM
IC50 [3]: 240 nM
IC50 [4]: 660 nM

C[C@@H](NC(=O)[C@H](Cc1c[nH]c2ccccc12)NC(=O)[C@H](COCc1ccccc1)NC(=O)[C@H](Cc1ccc(O)cc1)NC(=O)[C@H](Cc1c[nH]cn1)NC(=O)OCc1ccccc1)C(N)=O (single isomer, unassigned)
IC50 [1]: 35 nM
IC50 [2]: 102 nM
IC50 [3]: 35 nM
IC50 [4]: 510 nM

C[C@H](NC(=O)[C@@H](Cc1c[nH]c2ccccc12)NC(=O)[C@@H](COCc1ccccc1)NC(=O)[C@@H](Cc1ccc(OP(=O)(O)O)cc1)NC(=O)[C@@H](Cc1c[nH]cn1)NC(=O)OCc1ccccc1)C(N)=O
IC50 [2]: 9 nM
IC50 [3]: 13 nM
IC50 [4]: 6 nM

C[C@H](NC(=O)[C@@H](Cc1c[nH]c2ccccc12)NC(=O)[C@@H](COCc1ccccc1)NC(=O)C(Cc1ccc(CP(=O)(O)O)cc1)NC(=O)[C@@H](Cc1cnc[nH]1)NC(=O)OCc1ccccc1)C(N)=O (stereo partly specified)
IC50 [2]: 280 nM
IC50 [3]: 200 nM
IC50 [4]: 190 nM

C[C@H](NC(=O)[C@@H](Cc1c[nH]c2ccccc12)NC(=O)[C@@H](COCc1ccccc1)NC(=O)[C@H](CS)NC(=O)[C@@H](Cc1c[nH]cn1)NC(=O)OCc1ccccc1)C(N)=O
IC50 [1]: 4900 nM

CC(NC(=O)[C@@H](Cc1c[nH]c2ccccc12)NC(=O)[C@@H](COCc1ccccc1)NC(=O)[C@@H](Cc1ccc(OCc2ccccc2)cc1)NC(=O)[C@@H](Cc1c[nH]cn1)NC(=O)OCc1ccccc1)C(N)=O (stereo partly specified)
IC50 [1]: 8.5 nM

CCOP(=O)(Cc1ccc(CC(NC(=O)[C@@H](Cc2cnc[nH]2)NC(=O)OCc2ccccc2)C(=O)N[C@H](COCc2ccccc2)C(=O)N[C@H](Cc2c[nH]c3ccccc23)C(=O)N[C@@H](C)C(N)=O)cc1)OCC (stereo partly specified)
IC50 [2]: 49 nM
IC50 [3]: 25 nM
IC50 [4]: 75 nM

C[C@H](NC(=O)[C@@H](Cc1c[nH]c2ccccc12)NC(=O)[C@@H](COCc1ccccc1)NC(=O)C(CCC(N)=O)NC(=O)[C@@H](Cc1cnc[nH]1)NC(=O)OCc1ccccc1)C(N)=O (stereo partly specified)
IC50 [1]: 54 nM

C[C@H](NC(=O)C(Cc1ccccc1)NC(=O)[C@@H](COCc1ccccc1)NC(=O)[C@@H](Cc1ccc(OCc2ccccc2)cc1)NC(=O)[C@@H](Cc1cnc[nH]1)NC(=O)OCc1ccccc1)C(N)=O (stereo partly specified)
IC50 [1]: 2500 nM

C[C@H](NC(=O)[C@@H](Cc1c[nH]c2ccccc12)NC(=O)[C@@H](COCc1ccccc1)NC(=O)[C@@H](Cc1ccc(OCc2ccccc2)cc1)NC(=O)[C@@H](Cc1c[nH]cn1)NC(=O)OC1CCCCC1)C(N)=O
IC50 [1]: 3800 nM

C[C@@H](NC(=O)[C@H](Cc1c[nH]c2ccccc12)NC(=O)[C@H](COCc1ccccc1)NC(=O)[C@H](Cc1ccccc1)NC(=O)[C@H](Cc1c[nH]cn1)NC(=O)OCc1ccccc1)C(N)=O (single isomer, unassigned)
IC50 [1]: 9 nM

C[C@H](NC(=O)[C@@H](Cc1c[nH]c2ccccc12)NC(=O)[C@@H](COCc1ccccc1)NC(=O)[C@@H](Cc1ccc(OCc2ccccc2)cc1)NC(=O)[C@H](N)Cc1cnc[nH]1)C(N)=O
IC50 [1]: 4500 nM

C[C@H](NC(=O)[C@@H](Cc1c[nH]c2ccccc12)NC(=O)[C@@H](COCc1ccccc1)NC(=O)[C@H](C)NC(=O)[C@@H](Cc1c[nH]cn1)NC(=O)OCc1ccccc1)C(N)=O
IC50 [1]: 1000 nM

C[C@H](NC(=O)[C@@H](Cc1c[nH]c2ccccc12)NC(=O)[C@@H](COCc1ccccc1)NC(=O)[C@@H](Cc1ccc(OCc2ccccc2)cc1)NC(=O)[C@@H](Cc1c[nH]cn1)NC(=O)OCc1ccccc1)C(=O)O
IC50 [1]: 48 nM
